# Assay results from PubChem BioAssay AID624380 (The Scripps Research Institute Molecular Screening Center, 2012).
# In all, about 2,300 compounds went through this assay and about 120 (5.2%) were called active. The list is a sample of the results. Unmarked numbers belong to inactive results.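 How the source made its calls: active means mean activation above the mean of DMSO-only wells plus 3 SD (cut at about 0.5% in these data); inactive means the rest.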
# Biological target: Mu-type opioid receptor (Homo sapiens) (UniProt P35372)
# Assay: mu opioid receptor activation, arrestin complementation – cell-based, luminescence, single concentration, counter-screen for mouse HTR2A agonist project, confirmation (AID 624380)
# Details: U2OS OPRM1 beta-arrestin PathHunter, at 9.3 µM, active compounds read high, DMSO 0%, DAMGO 9.3 µM 100%
# Outline: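 system = U2OS cells, OPRM1–beta-arrestin fragment complementation | also added = DAMGO reference agonist, 9.3 µM | schedule = 3 h compound treatment, 37 °C, 1 h room-temperature reagent step | measured by = chemiluminescence from reconstituted beta-galactosidase after detection reagent addition | read-out = percent activation scaled between DMSO-only and DAMGO-treated well medians | repeats = three replicate wells per compound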
# Sequence of Mu-type opioid receptor (Homo sapiens) (P35372 whole entry, looked up): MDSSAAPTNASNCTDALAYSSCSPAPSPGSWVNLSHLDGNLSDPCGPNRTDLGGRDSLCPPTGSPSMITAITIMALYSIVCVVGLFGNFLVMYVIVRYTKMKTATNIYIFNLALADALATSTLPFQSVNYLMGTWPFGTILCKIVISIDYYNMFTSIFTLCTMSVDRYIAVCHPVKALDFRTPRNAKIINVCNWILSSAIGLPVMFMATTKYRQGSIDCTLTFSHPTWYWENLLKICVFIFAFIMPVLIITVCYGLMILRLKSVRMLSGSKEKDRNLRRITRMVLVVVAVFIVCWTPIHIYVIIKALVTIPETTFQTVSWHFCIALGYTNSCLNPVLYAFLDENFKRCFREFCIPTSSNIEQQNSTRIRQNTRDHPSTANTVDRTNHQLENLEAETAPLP
row,SMILES,activation
1,O=C(Nc1cc(=O)[nH]c2ncnn12)c1ccccc1Cl,-0.64%
2,COc1ccc(N2CC(C(=O)NCCN3C(=O)S/C(=C\c4cccnc4)C3=O)CC2=O)c(OC)c1 (centres undefined),-0.55%
3,CCCN(CCc1ccccc1)C1CCc2c(O)cccc2C1 (centres undefined),0.3%
4,COc1ccc(NS(=O)(=O)c2cc(C(=O)Nc3ccccc3C(=O)O)ccc2C)cc1,-0.47%
5,CC(C)c1cc(C(=O)O)on1,-0.13%
6,Cc1cc([N+](=O)[O-])ccc1NC1CCCC1,0.02%
7,Cc1cc(C(=O)OCC(=O)N2c3ccccc3NC(=O)C2(C)C)c(C)n1-c1ccccc1,-0.15%
8,O=C1CCc2cc(S(=O)(=O)N3CCC(C(=O)NCc4ccccc4Cl)CC3)ccc2N1,-0.62%
9,O=C(NCc1ccco1)c1cccn2c(=O)c3c4c(sc3nc12)CCCC4,-0.39%
10,C[C@@H]1ON(C)[C@H]2C[C@H]3c4cc(N5CCN(C)CC5)ccc4CCN3C(=O)[C@@H]12,-0.06%
11,O=S(=O)(c1ccc(OCC(O)CN2CCN(c3ccccc3Cl)CC2)cc1)N1CCOCC1 (centres undefined),-0.67%
12,CSc1nsc(SCC(=O)Nc2cc(C(=O)O)ccc2C)n1,-0.51%
13,Cc1ccc(CN2CCN(c3ncccn3)CC2)c(C)c1,-0.26%
14,COc1ccc(CNC(=O)c2ccc(NS(=O)(=O)c3ccc4[nH]c(=O)[nH]c4c3)cc2)cc1OC,-0.74%
15,CC(Nc1ccccc1)c1cccnc1 (centres undefined),-0.58%
16,C/C(=N\NC(=O)COc1c(C)cccc1C)c1cccs1,-0.05%
17,CCn1c(SCC(=O)N2CCCC2=O)nc2ccccc21,-0.43%
18,O=C(Cc1ccccc1)n1nc(-c2ccccc2)nc1NCc1ccco1,0.54% (active)
19,CCOc1ccc(/C(O)=C2\C(=O)C(=O)N(c3ccc(OC)cc3)C2c2ccccc2[N+](=O)[O-])cc1 (centres undefined),-0.58%
20,CCOC(=O)[C@]12CCCC=C1N(Cc1ccc3c(c1)OCO3)C(=O)[C@H](CC(=O)NCc1cccs1)C2,-0.19%

row,SMILES,activation
1,C=CCn1c(=NC(=O)c2cccs2)sc2cc(NC(C)=O)ccc21,0.46%
2,Cc1cccnc1C(NC(=O)C1CCN(Cc2ccc(Cl)c(Cl)c2)CC1)c1ccc(Cl)cc1 (centres undefined),-0.69%
3,O=C(Cc1ccsc1)N1CCN(S(=O)(=O)c2cc(C(F)(F)F)cc(C(F)(F)F)c2)CC1,-0.45%
4,O=C(O)c1ccc(S(=O)(=O)N2CCC(Cc3ccccc3)CC2)cc1,-0.67%
5,CCOC(=O)/C=c1\s/c(=C\c2ccccc2OC)c(=O)n1CC(=O)N1CCOCC1,-0.62%
6,O=C(CNCc1cccs1)Nc1cc(S(=O)(=O)N2CCCC2)ccc1Cl,-0.34%
7,O=C(c1ccncc1)N1CCN(c2ccc3ccccc3n2)CC1,0.53% (active)
8,Cc1ccccc1CSCC(=O)NC(=O)NC(C)(C)C,-0.45%
9,COc1cccc(OC)c1OCCN1CCN(C(=O)c2ccco2)CC1,-0.41%
10,COc1ccccc1Nc1nnc(SC(C)C(=O)NC2CC2)s1 (centres undefined),-0.47%
11,CS(=O)(=O)c1ccc2nc(NC(=O)C3CCCCC3)sc2c1,-0.72%
12,O=C(NCCCN1CCN(c2ccccc2F)CC1)C1CCC(=O)N1C1CCCCC1 (centres undefined),-0.51%
13,OCC1(Cc2ccccc2)CCN(Cc2cc3ccccc3o2)CC1,0.94% (active)
14,COC(=O)c1cc(N2CCNCC2)nc2ccccc12,-0.87%
15,COC(=O)[C@]12CCCCC=C1N(CCC1=CCCCC1)C(=O)[C@H](CC(=O)NCC1CCCCC1)C2,-0.46%
16,CCn1cc(C(=O)OCC(=O)Nc2cccc(C)c2)c(=O)c2ccc(C)nc21,-0.4%
17,Nc1cc(C(=O)N2CCN(c3ccccc3Cl)CC2)ccc1N1CC2CC(C1)c1cccc(=O)n1C2 (centres undefined),-0.61%
18,CO/N=C/CC(=O)c1ccc(OC)cc1,-0.34%
19,Cc1cccc(CN2CCN(C3CN(Cc4ccccc4)S(=O)(=O)C3)CC2)c1 (centres undefined),-0.55%
20,C=C1C(=O)OC2C1CCC(C)=CCCC1(C)OC21 (centres undefined),-0.63%

row,SMILES,activation
1,COc1ccccc1CN1CCN(Cc2cc(OC)c(OC)cc2OC)CC1,-0.5%
2,COc1ccc(/C=N/Nc2ccccc2C(=O)O)cc1,0.45%
3,CCOC(=O)c1cc(-c2ccccc2C)n(Cc2cc(C)no2)n1,-0.46%
4,O=C(COC(=O)c1cc(S(=O)(=O)N2CCOCC2)ccc1F)NC1CC1,-0.39%
5,CCOCCCNC(=O)Cc1cc(=O)[nH]c(=O)[nH]1,-0.49%
6,N#CCSc1nn(-c2ccc(F)cc2)c(=S)s1,-0.5%
7,Cc1c(C(=O)NCC2CC2)sc(=O)n1Cc1cccc(F)c1,-0.53%
8,Cc1ccc2nc(-c3ccncc3)cc(C(=O)Nc3ccncc3)c2c1,3.9% (active)
9,O=C(Nc1cccc2cccnc12)c1ccc2sc([C@H]3C[C@H](O)[C@@H](CO)O3)nc2c1,0.15%
10,COc1ccc(C2c3[nH]c4ccccc4c3C[C@H]3C(=O)N(CC(C)C)CC(=O)N23)c(OC)c1 (some centres undefined),-0.31%
11,COc1ccc2c(Cl)c(-c3nnco3)sc2c1,-0.41%
12,CC(C)Oc1ccccc1C(=O)NC(CO)C(=O)O (centres undefined),-0.52%
13,Cc1ccc(NC(=O)CCOc2ccccc2)cc1S(=O)(=O)Nc1ccccc1Cl,-0.34%
14,Cc1cc(C)n(S(=O)(=O)c2cccc([N+](=O)[O-])c2)n1,-0.31%
15,N#Cc1c(NC(=O)CCCl)sc2c1CCCCC2,-0.23%
16,Cc1[nH]c2ccccc2c1CCN(Cc1cccs1)C(=S)NC(C)(C)C,-0.25%
17,FC(F)(F)COc1nc(N2CCCCC2)nc(N2CCNCC2)n1,-0.49%
18,Oc1ccc(CN2CCN(c3ncccn3)CC2)cc1,-0.36%
19,O=C(OCC(=O)N1CCOCC1)c1ccc2ccccc2c1,-0.5%
